Test results reported in article PMC8856734 (Journal of medicinal chemistry, 2021).
Blank lines part the entries; values can stand above or below the compound they belong to.

Legend:
[1] = system: CBP; settings: read-out: CBP IC50; cited from earlier work
[2] = target: T1, BRD4 BD1 (Homo sapiens, UniProt O60885); test: BRD4 AlphaScreen assay with biotinylated JQ1; type: binding
[3] = system: IRF4/MYC axis; test: Immunoblot of MYC and IRF4 in MM.1S cells; type: cell-based; settings: 24 h, 2.5 μM
How it was run: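 MM.1S cells exposed 24 h to DMSO or 2.5 μM of test compounds (CBP/EP300-selective and BRD4-selective). Lysates immunoblotted for MYC and IRF4, with β-actin as loading control.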

[4] = target: T2, EP300 (P300) bromodomain (Homo sapiens, UniProt Q09472); test: Differential scanning fluorometry; type: binding; settings: temperature shift
T2 sequence (Q09472 1049-1156 limits assumed): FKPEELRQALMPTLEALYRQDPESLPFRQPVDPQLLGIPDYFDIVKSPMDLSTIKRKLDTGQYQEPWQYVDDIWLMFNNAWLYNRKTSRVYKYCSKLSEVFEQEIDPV

[5] = target: T3, CBP bromodomain (Homo sapiens, UniProt Q92793); test: Differential scanning fluorometry; type: binding; settings: for DSF selectivity: CBP and EP300 versus BRD4 BD1, compared with CBP30
[6] = target: T1, BRD4 BD1; test: Differential scanning fluorometry; type: binding; settings: temperature shift
[7] = target: T3, CBP bromodomain; test: CBP AlphaScreen assay with biotinylated small molecule probe compound C; type: binding; settings: for loss in inhibitory activity against CBP: other warheads in place of 3,5-dimethylisoxazole; for loss in CBP inhibitory activity: compared to compound 23
[8] = system: multiple myeloma lines; test: Cell viability, multiple myeloma lines; type: cell-based; settings: 5-day incubation
How it was run: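 Cells seeded at 500/well in 384-well plates; serially pre-diluted test compound added by pin transfer (100 nl). Viability read by CellTiter-Glo luminescence after 5-day incubation. Data normalized to DMSO control; IC50 from nonlinear regression curve fit.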

[9] = system: MOLM13 cells; test: CellTiter-Glo cell viability, MOLM13; type: cell-based; settings: 5 day, ATP-dependent luminescence
How it was run: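 MOLM13 cells seeded at 500/well in 384-well plates, given serially pre-diluted test compound or reference CBP inhibitor by pin transfer; 5-day incubation, then ATP-dependent luminescence (CellTiter-Glo).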

[10] = system: H3K27ac level; test: Immunoblot of H3K27ac in MOLM13 cells; type: cell-based; settings: 2 h
[11] = system: MYC expression level; test: Immunoblot of MYC in MOLM13 cells; type: cell-based; settings: 2 h
How it was run: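 MOLM13 cells seeded in 6-well plates at 1×10^6 cells/well and treated 2 h with DMSO or 3.0 μM test compound or reference CBP inhibitor. Protein extracted in RIPA plus protease inhibitor cocktail, run on Bis-Tris gels, wet-transferred to PVDF. Probed for MYC, β-actin, H3 and H3K27ac with IRDye secondaries.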

[12] = system: 34 bromodomains; test: BROMOSCAN profiling against 34 bromodomains; type: binding; settings: 1 μM compound concentration

T3 sequence (Q92793 1085-1192 limits assumed): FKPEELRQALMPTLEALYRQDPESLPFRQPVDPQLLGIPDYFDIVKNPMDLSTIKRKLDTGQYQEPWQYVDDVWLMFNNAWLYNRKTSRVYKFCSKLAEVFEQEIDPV

Structure (SMILES): COc1ccc(CCc2nc3cc(-c4c(C)noc4C)ccc3n2C[C@H](C)N2CCOCC2)cc1Cl [CBP30, reference compound]
IC50 [1]: […] | IC50 [2]: 10.1 ± 0.55 µM | IRF4/MYC axis perturbation [3]: perturbed

Structure (SMILES): Cc1noc(C)c1-c1ccn2c(NC3CCCCC3)c(CCc3ccccc3)nc2c1 [Compound 7, N-cyclohexyl-7-(3,5-dimethylisoxazol-4-yl)-2-phenethylimidazo[1,2-a]pyridin-3-amine]
DSF activity against EP300 [4]: more active | DSF activity against CBP ([5]; temperature shift): more active | DSF activity toward BRD4 [6]: very modest activity

Structure (SMILES): CN1Cc2cc(-c3ccn4c(NC5CCCCC5)c(CCc5ccccc5)nc4c3)ccc2NC1=O [Compound 9]
loss in inhibitory activity against CBP [7]: greater than 10 fold

Structure (SMILES): Cc1[nH]nc2cc(-c3ccn4c(NC5CCCCC5)c(CCc5ccccc5)nc4c3)ccc12 [Compound 10]
loss in inhibitory activity against CBP [7]: greater than 10 fold | IRF4/MYC axis perturbation [3]: not with BRD4 inhibitor

Structure (SMILES): Cc1noc2cc(-c3ccn4c(NC5CCCCC5)c(CCc5ccccc5)nc4c3)ccc12 [Compound 11]
loss in inhibitory activity against CBP [7]: greater than 10 fold | IRF4/MYC axis perturbation [3]: not with BRD4 inhibitor

Structure (SMILES): Cc1noc(C)c1-c1ccn2c(NC(C)(C)C)c(CCc3ccccc3)nc2c1 [Compound 13, N-(tert-butyl)-7-(3,5-dimethylisoxazol-4-yl)-2-phenethylimidazo[1,2-a]pyridin-3-amine]
decrease in CBP inhibitory potency ([7]; compared to compound 16): > 5 fold

Structure (SMILES): COc1ccc(CCc2nc3cc(-c4c(C)noc4C)ccn3c2NCc2ccccc2)cc1 [Compound 21]
decrease in CBP inhibitory potency ([7]; compared to compound 16): 10 fold

Structure (SMILES): COc1ccc(CCc2nc3cc(-c4c(C)noc4C)ccn3c2NCc2ccc(Cl)cc2)cc1 [Compound 22]
decrease in CBP inhibitory potency ([7]; compared to compound 16): 10 fold

Structure (SMILES): COc1ccc(CCc2nc3cc(-c4c(C)noc4C)ccn3c2NC2CCCCC2)cc1Cl [Compound 23, 2-(3-chloro-4-methoxyphenethyl)-N-cyclohexyl-7-(3,5-dimethylisoxazol-4-yl)imidazo[1,2-a]pyridin-3-amine]
MM cell growth inhibition [8]: IC50 values similar to CBP30 | MOLM13 cell growth inhibition [9]: IC50 values similar to CBP30 | H3K27ac level [10]: reduced the H3K27ac level similar to CBP30 | more potent against CBP ([7]; compared to compound 16): 2 fold | IRF4/MYC axis perturbation [3]: perturbed | DSF selectivity [5]: greater selectivity than the known inhibitor, CBP30 | MYC level [11]: caused MYC depletion | BROMOSCAN binding and selectivity [12]: better binding and selectivity compared to compound 7 and 16

Structure (SMILES): COc1ccc(CCc2nc3cc(-c4c(C)noc4C)ccn3c2NC2CCCCC2)cc1OC [Compound 32]
loss in CBP inhibitory activity [7]: ~ 10 fold

Structure (SMILES): COc1ccc(CCc2nc3cc(-c4c(C)noc4C)ccn3c2NC(C)C)cc1OC [Compound 33, 2-(3,4-dimethoxyphenethyl)-7-(3,5-dimethylisoxazol-4-yl)-N-isopropylimidazo[1,2-a]pyridin-3-amine]
loss in BRD4 inhibitory activity ([2]; compared to compound 23): 4 fold | loss in CBP inhibitory activity [7]: 49 fold

Second part, led by results:

decrease in CBP inhibitory potency ([7]; compared to compound 16): > 5 fold
Structure (SMILES): COc1ccc(CCc2nc3cc(-c4c(C)noc4C)ccn3c2NC23CC4CC(CC(C4)C2)C3)cc1 [Compound 14, N-((3s,5s,7s)-adamantan-1-yl)-7-(3,5-dimethylisoxazol-4-yl)-2-(4-methoxyphenethyl)imidazo[1,2-a]pyridin-3-amine]

decrease in CBP inhibitory potency ([7]; compared to compound 16): ~2 fold
Structure (SMILES): COc1ccc(CCc2nc3cc(-c4c(C)noc4C)ccn3c2NCCN2CCOCC2)cc1 [Compound 15]

increase in CBP inhibitory potency ([7]; compared to compound 7): 5 fold
Structure (SMILES): COc1ccc(CCc2nc3cc(-c4c(C)noc4C)ccn3c2NC2CCCCC2)cc1 [Compound 16, N-cyclohexyl-7-(3,5-dimethylisoxazol-4-yl)-2-(4-methoxyphenethyl)imidazo[1,2-a]pyridin-3-amine]
DSF selectivity [5]: greater selectivity than the known inhibitor, CBP30

decrease in CBP inhibitory potency ([7]; compared to compound 16): ~3 fold
Structure (SMILES): COc1ccc(CCc2nc3cc(-c4c(C)noc4C)ccn3c2NC(C)C)cc1 [Compound 17, 7-(3,5-dimethylisoxazol-4-yl)-N-isopropyl-2-(4-methoxyphenethyl)imidazo[1,2-a]pyridin-3-amine]

decrease in CBP inhibitory potency ([7]; compared to compound 16): > 5 fold
Structure (SMILES): COc1ccc(CCc2nc3cc(-c4c(C)noc4C)ccn3c2NC(C)(C)C)cc1 [Compound 18]

decrease in CBP inhibitory potency ([7]; compared to compound 16): ~ 4 fold
Structure (SMILES): CCCOc1ccc(CCc2nc3cc(-c4c(C)noc4C)ccn3c2NC2CCCCC2)cc1 [Compound 20]
